Measurements collected from several papers.
Compare with care: the assays were run in different laboratories.
EGFR: Epidermal growth factor receptor (EGFR, Homo sapiens, UniProt P00533)

SMILES	target	observed	action	technique	endpoint	value
COc1cc2ncnc(Nc3ccc(O)cc3)c2cc1OC	EGFR	binding			Kd	26 nM
C=C(Cl)C(=O)Nc1cc(Nc2nc(N3CCc4sccc4C3)c3sccc3n2)c(OC)cc1N(C)CCN(C)C	EGFR	enzyme activity	inhibitor	ELISA	IC50	996 nM
O=C(N/N=C/c1cccn1CCCN1CCCCC1)Nc1cc2c(Nc3ccc(F)c(Cl)c3)ncnc2cc1O[C@H]1CCOC1	EGFR	enzyme activity	inhibitor		IC50	0.8 nM
CC#CC(=O)N1CC[C@@H](n2cc(-c3ccc(Oc4c(F)cccc4F)cc3)c3c(N)n[nH]c(=O)c32)C1	EGFR	binding		competition with immobilised ligand	Kd	270 nM
COc1cc2ncc(-c3ccccc3)nc2cc1OC	EGFR	binding			Kd	> 10000 nM
CCN(CC)C/C=N/NC(=O)Nc1cc2c(Nc3ccc(F)c(Cl)c3)ncnc2cc1O[C@H]1CCOC1	EGFR	enzyme activity	inhibitor		IC50	0.4 nM
C=C(Cl)C(=O)Nc1cc(Nc2nc(Nc3cnn(C)c3)c3sccc3n2)c(OC)cc1N(C)CCN(C)C	Epidermal growth factor receptor (EGFR, Homo sapiens, UniProt P00533, C797S/L858R/T790M)	enzyme activity	inhibitor	ELISA	IC50	> 1000 nM
C=CC(=O)Nc1cc(Nc2nccc(-c3cn(C4CC4)c4ccccc34)n2)c(OC)cc1N(C)CCN(C)C	Epidermal growth factor receptor (EGFR, Homo sapiens, UniProt P00533, G719S)	enzyme activity	inhibitor	TR-FRET	IC50	82.8 nM
